Publication PMC5731780 (Structure (London, England : 1993), 2017)
“And” between values parts separate entries of the source, which are not always exact repeats. Identical values can stand only once. Blank lines part the entries; values can stand above or below the molecule they belong to.

Columns and labels:
[1] = biological target: T1, Ub (Homo sapiens, UniProt P0CG48); assay: NMR titration of 15N-labeled Ub; format: binding
[2] = biological target: T1, Ub; assay: ubiB fluorescence anisotropy titration with Ub; format: binding; conditions: read-out: Kd, Ub (fluorescence anisotropy)
How it was run: (§1)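 Fluorescence anisotropy was measured at 21°C in PBS pH 7.4. ubiB was held at 1 μM for Ub2 titrations and 10 μM for Ub, while Ub or Ub2 was varied. Readings were taken in T-configuration, excitation 386 nm, emission 485 nm. Anisotropy change was fitted to a single-site binding model for Kd.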

[3] = system: CFTR ubiquitination; assay: In vitro CFTR ubiquitination assay; format: biochemical, yeast
[4] = system: HeLa cells; assay: Perturbation of the Ub landscape in cells; format: cell-based, human
[5] = system: Cezanne (OTUD7B); assay: Gel-based assay of K11-Ub2 disassembly by Cezanne; format: biochemical; conditions: stoichiometric ubiB
[6] = biological target: T2, Ub^R74A (Homo sapiens, UniProt P0CG48, R74A); assay: NMR titration of 15N-labeled Ub^R74A; format: binding
How it was run: (§2)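 Unlabeled ubistatin was added in increasing amounts to 15N-labeled Ub variant in 20 mM phosphate (pH 6.8), 0.02% NaN3, 5% D2O at 23°. Binding was followed in 1H-15N HSQC or SOFAST-HMQC spectra. Signal shifts were quantified as CSPs and fitted against bound fraction to give Kd.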

[7] = system: OTUB1; assay: Gel-based assay of K48-Ub2 disassembly by OTUB1; format: biochemical; conditions: stoichiometric ubiB
[8] = biological target: K11-Ub2 (Homo sapiens, UniProt P0CG48); assay: ubiB fluorescence anisotropy titration with K11-Ub2; format: binding; conditions: read-out: Kd, K11-Ub2 (fluorescence anisotropy)
How it was run: as §1

[9] = system: Rpn11 in purified proteasome; assay: Proteasome/Rpn11 inhibition assay; format: biochemical, human
How it was run: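 Human erythrocyte proteasome was used with Ub4pep substrate: His6, four head-to-tail Ub repeats and a 30-mer peptide whose cysteine carried Oregon Green 488. Compounds were screened at 10 μM. IC50 came from 0–100 μM series in quadruplicate.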

[10] = biological target: T3, K48-Ub2 (Homo sapiens, UniProt P0CG48); assay: SANS of K48-Ub2 with ubiB; format: binding; conditions: equimolar ubiB
[11] = biological target: T4, Ub^R74E (Homo sapiens, UniProt P0CG48, R74E); assay: NMR titration of 15N-labeled Ub^R74E; format: binding
How it was run: as §2

[12] = biological target: Ub^R42E (Homo sapiens, UniProt P0CG48, R42E); assay: NMR titration of 15N-labeled Ub^R42E; format: binding; conditions: read-out: Dissociation constant, Ub^R42E (NMR titration); Table 2
How it was run: (§3)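 Ub point mutants were made by PCR mutagenesis of human wild-type Ub in pET3a, with DpnI digestion and sequence verification. Increasing amounts of unlabeled ubistatin were titrated into 15N-labeled protein in 20 mM phosphate pH 6.8, 0.02% NaN3, 5% D2O, at 23°. Signal shifts and attenuations were tracked in 1H-15N HSQC or SOFAST-HMQC spectra, and spectral perturbations were quantified at each titration step.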

[13] = biological target: T5, Ub^R42E,R72E (Homo sapiens, UniProt P0CG48, R42E/R72E); assay: NMR titration of 15N-labeled Ub^R42E,R72E; format: binding
How it was run: as §3

[14] = biological target: T2, Ub^R74A; assay: 15N T1 relaxation of Ub^R74A with ubistatin; format: binding; conditions: mean (SD)
How it was run: (§4)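 Human Ub and its point mutants were expressed from pET3a and made by PCR mutagenesis. Samples were in 20 mM phosphate buffer (pH 6.8) with 0.02% (w/v) NaN3 and 5% D2O. 15N T1 was measured at 23° on 600 and 800 MHz spectrometers with cryoprobes, using standard pulse sequences.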

[15] = biological target: T6, Ub^72 (Homo sapiens, UniProt P0CG48); assay: NMR titration of 15N-labeled Ub^72; format: binding
How it was run: as §2

[16] = biological target: T3, K48-Ub2; assay: ubiB fluorescence anisotropy titration with K48-Ub2; format: binding; conditions: read-out: Kd, K48-Ub2 (fluorescence anisotropy)
How it was run: as §1

[17] = system: Ubp6; assay: Gel-based assay of K48-Ub2 disassembly by Ubp6; format: biochemical, yeast
[18] = biological target: T3, K48-Ub2; assay: NMR competition assay against ubiquilin-1 UBA domain for K48-Ub2; format: binding
[19] = biological target: T6, Ub^72; assay: 15N T1 relaxation of Ub^72 with ubistatin; format: binding; conditions: mean (SD)
How it was run: as §4

[20] = system: HeLa and RCC4 cells; assay: ubiB internalization in live cells by fluorescence microscopy; format: cell-based, human; conditions: 10 μM ubiB, 6 hrs
How it was run: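 HeLa and RCC4 cells were grown in DMEM/10% FBS on glass-bottom dishes, exposed to 10 μM ubiB for 6 hrs, and washed three times in PBS. Plasma membrane was stained with Texas Red wheat germ agglutinin (1:500, 15 min). Live cells were imaged by confocal Z-stacks (63× oil), with 405 nm excitation for ubiB and 555 nm for the membrane probe.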

[21] = biological target: T4, Ub^R74E; assay: 15N T1 relaxation of Ub^R74E with ubistatin; format: binding; conditions: mean (SD)
How it was run: as §4

[22] = biological target: T5, Ub^R42E,R72E; assay: 15N T1 relaxation of Ub^R42E,R72E with ubistatin; format: binding; conditions: mean (SD)
How it was run: as §4

[23] = biological target: K63-Ub2; assay: ubiB fluorescence anisotropy titration with K63-Ub2; format: binding, human; conditions: read-out: Kd, K63-Ub2 (fluorescence anisotropy)
How it was run: as §1

[24] = system: AMSH; assay: Gel-based assay of K63-Ub2 disassembly by AMSH; format: biochemical; conditions: stoichiometric ubiB
[25] = biological target: T1, Ub; assay: 15N T1 relaxation of Ub with ubistatin; format: binding; conditions: mean (SD) over residues in structured regions
How it was run: (§5)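 15N T1 longitudinal relaxation measured with standard pulse sequences at 23°, 600 and 800 MHz with cryoprobes. 15N-labeled human Ub or K48-linked Ub2 was free or mixed with ubistatin in 20 mM phosphate buffer pH 6.8 with 0.02% (w/v) NaN3 and 5% D2O. Values are means with standard deviations averaged over residues in structured regions.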

[26] = biological target: T1, Ub; assay: SANS of Ub with ubiB; format: binding; conditions: equimolar ubiB
[27] = system: yeast 26S proteasome; assay: Gel-based assay of DUB activity of 26S proteasome; format: biochemical
[28] = biological target: T1, Ub; assay: NMR competition assay against ubiquilin-1 UBA domain for Ub; format: binding; conditions: up to 3-fold molar excess
[29] = biological target: T3, K48-Ub2; assay: 15N T1 relaxation of K48-Ub2 with ubistatin; format: binding; conditions: mean (SD)
How it was run: as §5

Compound: O=S(=O)(O)c1cccc2cccc(Nc3ccccc3)c12 [ANS, 8-anilinonaphthalene-1-sulfonic acid, reference compound]
CSPs in Ub upon titration [1]: < 0.1 ppm

Kd [2]: 14 ± 1.6 µM | IC50 ([3]; read-out: IC50, CFTR ubiquitination, titration of ubiB): ~10 µM and 10 µM | weakening of ubiB binding, Ub^R74A vs Ub [6]: 3.5 fold | Kd ([6]; read-out: Dissociation constant, Ub^R74A (NMR titration), Table 2): 40.3 µM | Kd [8]: 1.83 ± 0.05 µM | IC50 ([9]; read-out: IC50, DUB activity of Rpn11 in purified proteasome, deubiquitination): 1.1 µM and 1 µM | Radius of gyration (Rg) of K48-Ub2 + ubiB [10]: 20.1 (0.1) Å | weakening of ubiB binding, Ub^R74E vs Ub [11]: 6 fold | Kd ([11]; read-out: Dissociation constant, Ub^R74E (NMR titration), Table 2): 67.6 µM | Kd [12]: 396 µM | binding to Ub^R42E,R72E [13]: only negligible CSPs | Kd ([13]; read-out: Dissociation constant, Ub^R42E,R72E (NMR titration), Table 2): > 1000 µM | 15N T1 of Ub^R74A in the presence of ubistatin [14]: 544 (26) ms | decrease in binding affinity, Ub^72 vs Ub [15]: 6 fold | Kd ([15]; read-out: Dissociation constant, Ub^72 (NMR titration), Table 2): 73.1 µM | Kd [16]: 0.264 ± 0.023 µM | competition with UBA for binding to K48-Ub2 [18]: outcompeted UBA for binding to K48-Ub2 | 15N T1 of Ub^72 in the presence of ubistatin [19]: 482 (28) ms | 15N T1 of Ub^R74E in the presence of ubistatin [21]: 556 (28) ms | 15N T1 of Ub^R42E,R72E in the presence of ubistatin [22]: 493 (27) ms | Kd [23]: 4.88 ± 0.22 µM | 15N T1 of Ub in the presence of ubistatin [25]: 660 ± 25 ms | Radius of gyration (Rg) of Ub + ubiB [26]: 17.4 (0.1) Å | competition with UBA for binding to Ub [28]: outcompetes UBA for binding to Ub | Kd ([1]; read-out: Dissociation constant, Ub (NMR titration), Table 2): 11.3 µM | 15N T1 of K48-Ub2 in the presence of ubistatin [29]: 942 (66) ms
Compound: O=S(=O)(O)c1ccc2c(ccc3nn(-c4ccc(/C=C/c5ccc(-n6nc7ccc8cc(S(=O)(=O)O)ccc8c7n6)cc5S(=O)(=O)O)c(S(=O)(=O)O)c4)nc32)c1 [ubiB, Ubistatin B]
concentration required for complete inhibition of ubiquitination [3]: ≥ 100 µM | CFTR protein modified (ubiquitinated), DMSO control = 100% ([3]; 100 μM compound, 26°C, 60 min): 18±2% | inhibition of ubiquitination ([3]; at 1 μM ubiB): 5-10% | Ub conjugates below 70 kDa ([4]; 2 μM ubiB, 8 hrs): greatly diminished | Ub conjugates, RIPA lysis, Western blot ([4]; 6 hrs ubiB treatment): increases the amount of Ub conjugates | disassembly of K11-Ub2 by Cezanne (OTUD7B) [5]: prevented | disassembly of K48-Ub2 by OTUB1 [7]: prevented | inhibition of deubiquitination ([9]; at 1 μM ubiB): ~50% | effect on disassembly of K48-Ub2 by Ubp6 [17]: concentration-dependent effect | toxicity judged by cell morphology [20]: not toxic | cell internalization ([20]; no chemical permeabilization): distinct ubiB fluorescence at and within the boundaries of the fluorescently labeled plasma membrane | disassembly of K63-Ub2 by AMSH [24]: prevented | disassembly of K11-Ub6+ by 26S proteasome ([27]; 20 hr time course): only trace amounts of cleavage intermediates appeared | processing of Ubch5b-Ubn by 26S proteasome ([27]; K11, K48, K63 linkage-specific antibodies): preserved all three linkage types | direct binding to 15N Ub by CSPs ([1]; starting Ub 1 mM): produced CSPs in and around Ub's hydrophobic patch
